We go through three compounds from ChEMBL document CHEMBL3232782, “1,2,3,4,8,9,10,11-octahydrobenzo[j]phenanthridine-7,12-diones as new leads against Mycobacterium tuberculosis” (J Med Chem, 2014).

What all share (type): functional
Assay [1] concerns Mycobacterium tuberculosis. Kind of assay: Antimycobacterial activity against multidrug-resistant Mycobacterium tuberculosis LAM-1 assessed as bacterial growth index at 0.50 uM measured on day 6 by BACTEC MGIT 960TB method relative to control. The procedure, abridged:
(§1)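 MDR LAM-1, resistant to INH, RIF, rifabutin and prothionamide, was precultured in BACTEC MGIT vials to GI 300. It was inoculated with compound dilutions made from 1 mg/mL DMSO stocks in 7H9-OADC. Growth index was recorded daily. Day-6 GI was compared with an untreated culture diluted 100-fold (C/100) to set the critical 99% inhibitory concentration. Controls: INH 0.1 μM; moxifloxacin 1.14 μM.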

Assay [2] relates to Mycobacterium tuberculosis. Kind of assay: Antimycobacterial activity against multidrug-resistant Mycobacterium tuberculosis LAM-1 assessed as bacterial growth index at 2.5 uM measured on day 6 by BACTEC MGIT 960TB method relative to control. Put shortly: as §1
Assay [3] concerns Mycobacterium tuberculosis. Nature of the assay: Antimycobacterial activity against multidrug-resistant Mycobacterium tuberculosis LAM-1 assessed as bacterial growth index at 0.25 uM measured on day 6 by BACTEC MGIT 960TB method relative to control. The procedure, abridged:
as §1

Turning to `CC(C)(C)C1CCc2ncc3c(c2C1)C(=O)C1=C(C3=O)C2CCC1C2` (stereo unspecified), the Growth_index in assay [1] amounted to 1982; in assay [2] it was 537.

Turning to `CCOC(=O)C1CCc2ncc3c(c2C1)C(=O)C1=C(C3=O)C2CCC1C2` (stereo unspecified), the Growth_index in assay [1] was found to be 367; in assay [3] it was 1970.

As to `CCOC(=O)C1CCc2ncc3c(c2C1)C(=O)C1=C(C3=O)C2CCC1CC2` (stereo unspecified), the Growth_index is given as 638 in assay [1] and 2382 in assay [3].
